≈ marks a conversion by molar mass, not a printed value.
How the values were obtained:
[1] = biological target: T1, Bifunctional epoxide hydrolase 2 (Homo sapiens, UniProt P34913); experiment: Inhibition of human soluble epoxide hydrolase by fluorescent based assay
T1 sequence (P34913 whole entry): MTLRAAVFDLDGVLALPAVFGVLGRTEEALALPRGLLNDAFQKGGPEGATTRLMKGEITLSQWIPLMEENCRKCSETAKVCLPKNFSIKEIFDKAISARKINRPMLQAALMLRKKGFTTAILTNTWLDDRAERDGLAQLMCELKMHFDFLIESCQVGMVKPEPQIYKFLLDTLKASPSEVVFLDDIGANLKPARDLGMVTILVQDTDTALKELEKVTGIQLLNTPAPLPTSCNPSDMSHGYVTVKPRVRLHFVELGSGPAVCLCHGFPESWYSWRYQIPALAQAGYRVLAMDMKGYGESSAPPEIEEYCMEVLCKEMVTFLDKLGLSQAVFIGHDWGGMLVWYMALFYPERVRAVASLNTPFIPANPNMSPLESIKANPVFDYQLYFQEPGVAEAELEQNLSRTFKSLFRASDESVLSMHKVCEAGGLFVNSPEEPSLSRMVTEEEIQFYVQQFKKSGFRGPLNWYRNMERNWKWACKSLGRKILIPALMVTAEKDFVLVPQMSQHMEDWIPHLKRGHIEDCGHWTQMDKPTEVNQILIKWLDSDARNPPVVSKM

Mus musculus [2] = experiment: Half life in Swiss Webster mouse at 5 mg/kg, po; format: ADME, organism-based; design: dose 5 mg/kg, route oral; details: in vivo
[3] = Solubility in oil; format: physicochemical
[4] = Solubility in sodium phosphate buffer at pH 7.4; format: physicochemical
Mus musculus [5] = experiment: AUC in Swiss Webster mouse at 5 mg/kg, po; format: ADME, organism-based, Plasma; design: dose 5 mg/kg, route oral; details: in vivo
Outline: (§1)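 Male Swiss Webster mice, 7 weeks old, dosed by oral gavage at 5 mg/kg in olive oil. AUDA was measured in blood by LC-MS/MS. Cmax, AUC to terminal time and T1/2 were calculated from AUDA blood concentrations.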

Mus musculus [6] = experiment: Cmax in Swiss Webster mouse at 5 mg/kg, po; format: ADME, organism-based; design: dose 5 mg/kg, route oral; details: in vivo; outline: as §1
Cocaine esterase = biological target: T2, Cocaine esterase (Homo sapiens, UniProt O00748); experiment: Activity of human recombinant carboxylesterase 2 assessed as AUDA hydrolysis; design: concentration or dose not given beside the values
T2 sequence (O00748 whole entry): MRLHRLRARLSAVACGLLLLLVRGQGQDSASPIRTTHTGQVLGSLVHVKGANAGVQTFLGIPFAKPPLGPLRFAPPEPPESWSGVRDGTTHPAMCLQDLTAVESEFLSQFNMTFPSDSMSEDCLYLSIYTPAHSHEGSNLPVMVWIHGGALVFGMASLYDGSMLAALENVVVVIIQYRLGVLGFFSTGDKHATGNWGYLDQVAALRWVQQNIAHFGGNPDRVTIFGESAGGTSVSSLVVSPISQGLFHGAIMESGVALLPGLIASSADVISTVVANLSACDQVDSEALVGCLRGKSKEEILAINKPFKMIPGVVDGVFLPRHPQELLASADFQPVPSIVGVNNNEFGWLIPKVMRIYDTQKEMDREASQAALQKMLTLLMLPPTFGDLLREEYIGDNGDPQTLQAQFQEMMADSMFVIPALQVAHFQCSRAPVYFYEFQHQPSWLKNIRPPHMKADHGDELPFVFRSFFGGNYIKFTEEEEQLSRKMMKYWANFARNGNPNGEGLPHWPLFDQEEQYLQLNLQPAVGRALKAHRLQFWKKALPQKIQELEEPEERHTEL
Outline: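 Ester (100 μM) was incubated with purified baculovirus-expressed human carboxylesterase (hCE-1 or hCE-2, 5 μg; 333 nM) in 0.1 M sodium phosphate pH 7.4 at 37°C. Sampling was at 0, 30 and 60 min, with 60 min reported. Percent free acid (AUDA) formed was measured by LC-MS/MS. Values are averages of three separate measurements.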

Liver carboxylesterase 1 = biological target: T3, Liver carboxylesterase 1 (Homo sapiens, UniProt P23141); experiment: Activity of human recombinant carboxylesterase 1 assessed as AUDA hydrolysis; design: scale not given: the % may be the effect or the level left
T3 sequence (P23141 whole entry): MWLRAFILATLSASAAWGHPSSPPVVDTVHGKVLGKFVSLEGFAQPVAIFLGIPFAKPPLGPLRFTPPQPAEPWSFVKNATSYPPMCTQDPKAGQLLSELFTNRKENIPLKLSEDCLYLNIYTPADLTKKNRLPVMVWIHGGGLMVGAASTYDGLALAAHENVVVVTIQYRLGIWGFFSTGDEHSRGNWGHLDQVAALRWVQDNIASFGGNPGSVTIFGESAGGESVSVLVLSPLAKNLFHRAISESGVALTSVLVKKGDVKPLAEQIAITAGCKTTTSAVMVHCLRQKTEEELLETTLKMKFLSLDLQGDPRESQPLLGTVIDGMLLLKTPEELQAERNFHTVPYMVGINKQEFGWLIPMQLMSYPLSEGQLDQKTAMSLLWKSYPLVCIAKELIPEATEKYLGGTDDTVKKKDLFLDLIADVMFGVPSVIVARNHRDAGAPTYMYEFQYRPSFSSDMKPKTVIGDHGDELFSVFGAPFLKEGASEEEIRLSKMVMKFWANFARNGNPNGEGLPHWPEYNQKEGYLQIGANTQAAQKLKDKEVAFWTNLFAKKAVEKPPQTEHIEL

[7] = biological target: T4, Bifunctional epoxide hydrolase 2 (Mus musculus, UniProt P34914); experiment: Inhibition of mouse soluble epoxide hydrolase by spectrometric based assay
T4 sequence (P34914 whole entry): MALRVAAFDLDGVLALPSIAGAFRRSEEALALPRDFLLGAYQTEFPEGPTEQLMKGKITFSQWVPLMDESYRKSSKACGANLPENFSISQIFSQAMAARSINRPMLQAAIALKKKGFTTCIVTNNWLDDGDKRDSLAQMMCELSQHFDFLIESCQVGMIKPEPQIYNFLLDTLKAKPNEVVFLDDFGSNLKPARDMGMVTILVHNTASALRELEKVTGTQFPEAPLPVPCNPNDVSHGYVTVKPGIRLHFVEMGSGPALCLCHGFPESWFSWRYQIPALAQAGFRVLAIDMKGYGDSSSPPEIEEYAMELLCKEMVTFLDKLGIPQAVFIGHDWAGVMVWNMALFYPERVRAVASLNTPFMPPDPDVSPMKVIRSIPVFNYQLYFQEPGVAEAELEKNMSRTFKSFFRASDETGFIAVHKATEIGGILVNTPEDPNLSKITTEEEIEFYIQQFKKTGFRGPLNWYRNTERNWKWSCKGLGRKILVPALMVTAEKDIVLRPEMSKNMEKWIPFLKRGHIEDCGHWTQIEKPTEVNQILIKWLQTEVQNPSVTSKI

[8] = biological target: T1, Bifunctional epoxide hydrolase 2; experiment: Inhibition of human soluble epoxide hydrolase by spectrometric based assay

| IC50 [1] | t1/2 (Mus musculus [2]) | solubility [3] | solubility [4] | AUC (Mus musculus [5]) | Cmax (Mus musculus [6]) | Activity (Cocaine esterase) | Activity (Liver carboxylesterase 1) | IC50 [7] | IC50 [8] | Structure (SMILES) |
| --- | --- | --- | --- | --- | --- | --- | --- | --- | --- | --- |
| 2 nM |  |  |  |  |  |  |  |  |  | O=C(NCCCCCCCCCCCC(=O)OCc1ccccc1)NC12CC3CC(CC(C3)C1)C2 |
| 1.6 nM |  |  |  |  |  |  |  |  |  | CCOC(=O)CCCCCCCCCCCNC(=O)NC12CC3CC(CC(C3)C1)C2 |
|  | 2.3 h | 5000 µg/mL (≈ 12700 µM) | 35 µg/mL (≈ 89.2 µM) | 87 ng·h/mL | 26.9 ng/mL | 100% | 100% |  |  | O=C(O)CCCCCCCCCCCNC(=O)NC12CC3CC(CC(C3)C1)C2 |
| 1 nM |  |  |  |  |  |  |  |  |  | CCCOC(=O)CCCCCCCCCCCNC(=O)NC12CC3CC(CC(C3)C1)C2 |
| 1.2 nM |  | 17000 µg/mL (≈ 37900 µM) | 1.7 µg/mL (≈ 3.79 µM) | 110 ng·h/mL | 42.9 ng/mL | 33% | 55% |  |  | CC(C)COC(=O)CCCCCCCCCCCNC(=O)NC12CC3CC(CC(C3)C1)C2 |
| 7.6 nM |  |  |  |  |  |  |  | 50 nM | 220 nM | O=C(CCCCCCCCCCCNC(=O)NC12CC3CC(CC(C3)C1)C2)NCC(=O)N[C@H]1O[C@@H](CO)[C@H](O)[C@@H](O)[C@@H]1O |
|  |  |  | 10 µg/mL (≈ 21.3 µM) |  |  |  |  |  |  | CS(=O)(=O)NC(=O)CCCCCCCCCCCNC(=O)NC12CC3CC(CC(C3)C1)C2 |
| 1.8 nM |  |  |  |  |  |  |  |  |  | C#CCOC(=O)CCCCCCCCCCCNC(=O)NC12CC3CC(CC(C3)C1)C2 |
| 0.7 nM | 3.8 h | 27000 µg/mL (≈ 60200 µM) | 5 µg/mL (≈ 11.1 µM) | 47 ng·h/mL | 13.1 ng/mL | 26% |  |  |  | CCC(C)OC(=O)CCCCCCCCCCCNC(=O)NC12CC3CC(CC(C3)C1)C2 (stereo not drawn) |
|  |  | 25000 µg/mL (≈ 55700 µM) | 5 µg/mL (≈ 11.1 µM) | 96 ng·h/mL | 39.5 ng/mL | 39% | 41% |  |  | CCCCOC(=O)CCCCCCCCCCCNC(=O)NC12CC3CC(CC(C3)C1)C2 |
| 1.5 nM |  |  |  |  |  |  |  | 50 nM | 230 nM | O=C(NCCCCCCCCCCCC(=O)OC12CC3CC(CC(C3)C1)C2)NC12CC3CC(CC(C3)C1)C2 |
| 7.5 nM |  | 2000 µg/mL (≈ 2770 µM) | 38 µg/mL (≈ 52.6 µM) |  |  |  |  | 50 nM | 100 nM | CCCCCCCCC(NC(=O)CCCCCCCCCCCNC(=O)NC12CC3CC(CC(C3)C1)C2)C(=O)N[C@H]1O[C@@H](CO)[C@H](O)[C@@H](O)[C@@H]1O (stereo partly drawn) |
| 1.1 nM | 1.9 h | 12000 µg/mL (≈ 27600 µM) | 7 µg/mL (≈ 16.1 µM) | 84 ng·h/mL | 29.6 ng/mL | 39% | 72% |  |  | CC(C)OC(=O)CCCCCCCCCCCNC(=O)NC12CC3CC(CC(C3)C1)C2 |
| 1 nM |  |  |  |  |  |  |  |  |  | C=CCOC(=O)CCCCCCCCCCCNC(=O)NC12CC3CC(CC(C3)C1)C2 |
| 2.3 nM |  |  |  |  |  |  |  |  |  | COC(=O)CCCCCCCCCCCNC(=O)NC12CC3CC(CC(C3)C1)C2 |

— ChEMBL document CHEMBL1144497 (Bioorg Med Chem, 2007)
